Experimental data of several laboratories.
Protocols differ between the studies behind these lines.
ALK C1156Y: ALK tyrosine kinase receptor (ALK, Homo sapiens, UniProt Q9UM73, C1156Y)
ALK: ALK tyrosine kinase receptor (ALK, Homo sapiens, UniProt Q9UM73)
ALK L1196M: ALK tyrosine kinase receptor (ALK, Homo sapiens, UniProt Q9UM73, L1196M)

SMILES	target	assay	setting	remaining binding
C[C@@H]1CCN(c2nccc(-c3cnn4ncccc34)n2)C1	ALK C1156Y	binding	1 µM	91%
Nc1ncc2c(n1)-c1c([nH]c3ccc(C#CC4CC4)cc13)CCCC2	ALK	binding, competition with immobilised ligand	1 µM	95%
C=CC(=O)N1CCC(C(=O)NCC(=O)N2CCN(c3nc(-c4cnc(N)nc4C(F)F)nc(N4CCOCC4)n3)CC2)CC1	ALK	binding, competition with immobilised ligand	1 µM	71%
C[C@@H]1CN(c2ccc3ncc(-c4ccc5[nH]nc(C6CC6)c5c4)n3n2)C[C@H](C)O1	ALK	binding, competition with immobilised ligand	0.5 µM	80%
CNC(=O)[C@@H]1CC[C@@H](n2c(-c3ccc4cnccc4c3)nc3ccc(C(=O)NCc4cccc(C(N)=O)c4)cc32)C1	ALK C1156Y	binding, competition with immobilised ligand	1 µM	100%
O=C(c1ccc(Nc2ncc(Cl)c(-c3cc4ccccc4s3)n2)cc1)N1CCC(N2CCCC2)CC1	ALK C1156Y	binding, competition with immobilised ligand	1 µM	59%
C[C@H](c1ccc(F)cc1)N(Cc1cccc(C(=O)O)c1)C(=O)c1cnc2ccccc2c1	ALK L1196M	cell-free assay, competition with immobilised ligand	1 µM	76%
c1cnn2ncc(-c3ccnc(N4CCC45COC5)n3)c2c1	ALK C1156Y	binding	1 µM	73%
O=C(c1ccc(Nc2ncc(Cl)c(-c3ccc(Cl)s3)n2)cc1)N1CCC(N2CCCC2)CC1	ALK C1156Y	binding, competition with immobilised ligand	1 µM	38%
O=C(NCC1CCOCC1)c1n[nH]cc1NC(=O)c1c(F)cccc1F	ALK C1156Y	binding, competition with immobilised ligand	1 µM	99%
C[C@@H](c1ccc(-n2cnc3c(N)ncnc32)cc1)N1CCc2nn(C)c(Cc3ccccc3)c2C1=O	ALK L1196M	binding, competition with immobilised ligand	0.1 µM	60%
CN1CCN(c2ccc(Nc3nccc(-c4cccc([N+](=O)[O-])c4)n3)cc2C(F)(F)F)CC1	ALK C1156Y	binding	10 µM	42%
COc1cnc(Nc2cccc(S(N)(=O)=O)c2)nc1N1CCN(c2ccccc2)C(=O)C1	ALK L1196M	binding, competition with immobilised ligand	1 µM	81%
CC1CCCN1c1nccc(-c2cnn3ncccc23)n1 (centres unmarked)	ALK	binding	1 µM	69%
O=C(NCCCN1CCOCC1)c1ccc(Nc2nccc(-c3cc4ccccc4s3)n2)cc1	ALK C1156Y	binding, competition with immobilised ligand	1 µM	97%
CN1CCN(c2ccc(Nc3nccc(-c4ccccc4)n3)cc2C(F)(F)F)CC1	ALK L1196M	binding	10 µM	100%
CN(C)c1nccc(-c2cnc3ncccn23)n1	ALK C1156Y	binding	1 µM	82%
CCCCN(CCCC)C(=O)CN1C[C@H](c2cc(OC)c3c(c2)OCO3)[C@@H](C(=O)O)[C@@H]1CC(C)(C)CCC	ALK C1156Y	cell-free assay, competition with immobilised ligand	1 µM	100%

SMILES	target	assay	setting	remaining binding
Cc1cnc(Nc2ccc(C(=O)N3CCC(N4CCCC4)CC3)cc2)nc1-c1cc2ccccc2s1	ALK	binding, competition with immobilised ligand	1 µM	42%
C[C@@H]1CN(c2cc(-c3nn(C)c4ccc(OC5(C)CC5)cc34)ncn2)C[C@H](C)O1	ALK C1156Y	cell-free assay, competition with immobilised ligand	1 µM	82%
CN(C)c1ncc(F)c(-c2cnn3ncccc23)n1	ALK C1156Y	binding	1 µM	80%
CO[C@H]1CC[C@H](CNc2ccc(S(=O)(=O)NC(=O)c3ccc(N4CCN(CC5=C(c6ccc(Cl)cc6)CC(C)(C)CC5)CC4)cc3Oc3cnc4[nH]ccc4c3)cc2[N+](=O)[O-])CC1	ALK C1156Y	cell-free assay, competition with immobilised ligand	1 µM	100%
O=C(Nc1c[nH]nc1C(=O)NC1CCNCC1)c1cc(F)cc(F)c1	ALK	binding, competition with immobilised ligand	1 µM	91%
CO[C@@H](C)c1c(Nc2ccc([C@H](N(C)C(=O)C3CCS(=O)(=O)CC3)C(F)(F)F)cc2)cnc2cc(Cl)nn12	ALK L1196M	cell-free assay, competition with immobilised ligand	1 µM	100%
COc1ccnn2ncc(-c3ccnc(N(C)C)n3)c12	ALK L1196M	binding	1 µM	91%
O=C(NCCCN1CCOCC1)c1ccc(Nc2ncc(Cl)c(-c3ccc(Cl)s3)n2)cc1	ALK C1156Y	binding, competition with immobilised ligand	1 µM	61%
O=C(NCc1ncc(C(F)(F)F)cc1Cl)c1ccc2c(c1)C1(CCS(=O)(=O)CC1)[C@H](C1CC1)N2S(=O)(=O)c1ccc(F)cc1	ALK C1156Y	cell-free assay, competition with immobilised ligand	1 µM	82%
c1cncc(-c2cccc(Nc3nccc(NC4CCCCC4)n3)c2)c1	ALK	binding, competition with immobilised ligand	10 µM	62%
COc1cnc(Nc2cccc(S(N)(=O)=O)c2)nc1N1CCN(c2ccccc2)CC1	ALK C1156Y	binding, competition with immobilised ligand	1 µM	100%
CN(C)c1nccc(-c2cnn3ncccc23)n1	ALK C1156Y	binding	1 µM	71%
NS(=O)(=O)c1cc(NC(=O)Cc2ccccc2)ccc1Oc1cccc(Cl)c1	ALK C1156Y	cell-free assay, competition with immobilised ligand	1 µM	88%
COc1ncc2cc3ccccc3nc2c1C#N	ALK	cell-free assay, competition with immobilised ligand	5 µM	81%
CN([C@@H]1CCc2c(CC(=O)O)c3cc(S(C)(=O)=O)ccc3n2C1)S(=O)(=O)c1ccc(F)cc1	ALK L1196M	cell-free assay, competition with immobilised ligand	1 µM	89%
O=C(c1ccc(Nc2nccc(-c3cc4ccccc4s3)n2)cc1)N1CCC(N2CCCC2)CC1	ALK L1196M	binding, competition with immobilised ligand	1 µM	80%
Cc1cnn2ncc(-c3ccnc(N(C)C)n3)c2c1	ALK L1196M	binding	1 µM	71%
